Results as given in ChEMBL document CHEMBL4325887, “Lipophilic Permeability Efficiency Reconciles the Opposing Roles of Lipophilicity in Membrane Permeability and Aqueous Solubility” (J Med Chem, 2018).
≈ marks a conversion by molar mass, not a printed value. Where a SMILES comes first, the peptide text is derived from it. [ ]: non-standard residue; d: D form. NMeY = CN[C@@H](Cc1ccc(O)cc1)C(=O)O; NMeF = CN[C@@H](Cc1ccccc1)C(=O)O; dNMeF = CN[C@H](Cc1ccccc1)C(=O)O; NMeA = CN[C@@H](C)C(=O)O; dNMeA = CN[C@H](C)C(=O)O; Sar = CNCC(=O)O

What was measured:
[1] = Thermodynamic aqueous solubility of compound in pH 7.4 PBS by UPLC-MS analysis; format: physicochemical; conditions: PBS pH 7.4, pH 7.4; read-out: Therm_solubility
[2] = 1,9-decadiene/aqueous buffer solution partition coefficient, log D of the compound in PBS at pH 7.4 by shake flask method; format: physicochemical
[3] = Apparent permeability of compound in pH 7.4 PBS after 16 hrs by PAMPA assay; format: ADME
[4] = Apparent permeability in low-efflux MDCK2 cells at 2 uM by lucifer yellow dye-based UPLC-MS analysis; format: ADME, cell-based, Canis lupus familiaris, MDCK-II; conditions: dog, MDCK
[5] = Apparent permeability in human Caco2 cells; format: ADME, cell-based; conditions: Caco-2
How it was run: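 Apical-to-basolateral permeation (Papp, ×10-6 cm/s) was measured in quadruplicate. Compound was quantified by selected-mass UPLC-MS.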

Row | Compound | solubility thermodynamic [1] | logD hydrocarbon water [2] | Papp at 16 h [3] | Papp at 2 µM [4] | Papp [5]
1 | CC[C@H](C)[C@@H]1NC(=O)[C@H](C)N(C)C(=O)[C@H](Cc2ccccc2)NC(=O)CN(C)C(=O)[C@@H]2CCCN2C(=O)[C@@H](Cc2ccccc2)N(C)C(=O)[C@H](CC(C)C)NC1=O (cyclo(F[NMeA]IL[dNMeF]P[Sar])) | 16 µM (≈ 12.6 µg/mL) | 0.71 | 5.9 ×10⁻⁶ cm/s |  | 
2 | CC[C@H](C)[C@@H]1NC(=O)[C@H](Cc2ccc(O)cc2)N(C)C(=O)[C@H](Cc2ccccc2)NC(=O)CN(C)C(=O)[C@H](C)N(C)C(=O)[C@@H](Cc2ccccc2)N(C)C(=O)[C@H](CC(C)C)NC1=O (cyclo(F[NMeY]IL[dNMeF][NMeA][Sar])) | 37 µM (≈ 32.1 µg/mL) | 0.92 | 7.8 ×10⁻⁶ cm/s |  | 
3 | CC[C@@H]1NC(=O)[C@H](CC(C)C)N(C)C(=O)[C@H](C(C)C)N(C)C(=O)[C@H](CC(C)C)N(C)C(=O)[C@H](CC(C)C)N(C)C(=O)[C@@H](C)NC(=O)[C@H](C)NC(=O)[C@H](CC(C)C)N(C)C(=O)[C@H](C(C)C)NC(=O)[C@H](CC(C)C)N(C)C(=O)CN(C)C1=O | 22 µM (≈ 25.2 µg/mL) | 3.94 |  | 1.8 ×10⁻⁶ cm/s | 
4 | C/C=C/C[C@@H](C)[C@@H](O)[C@H]1C(=O)N[C@@H](C(C)C)C(=O)N(C)CC(=O)N(C)[C@@H](CC(C)C)C(=O)N[C@@H](C(C)C)C(=O)N(C)[C@@H](CC(C)C)C(=O)N[C@@H](C)C(=O)N[C@H](C)C(=O)N(C)[C@@H](CC(C)C)C(=O)N(C)[C@@H](CC(C)C)C(=O)N(C)[C@@H](C(C)C)C(=O)N1C | 0.12 µM (≈ 0.146 µg/mL) | 3.86 |  | 0.7 ×10⁻⁶ cm/s | 
5 | CC[C@H](C)[C@@H]1NC(=O)[C@H](Cc2ccc(O)cc2)N(C)C(=O)[C@H](Cc2ccccc2)NC(=O)CN(C)C(=O)[C@@H]2CCCN2C(=O)[C@@H](C)N(C)C(=O)[C@H](CC(C)C)NC1=O (cyclo(F[NMeY]IL[dNMeA]P[Sar])) |  | -1.71 | 1.3 ×10⁻⁶ cm/s |  | 
6 | CC[C@H]1OC(=O)[C@H](C)[C@@H](O[C@H]2C[C@@](C)(OC)[C@@H](O)[C@H](C)O2)[C@H](C)[C@@H](O[C@@H]2O[C@H](C)C[C@H](N(C)C)[C@H]2O)[C@](C)(OC)C[C@@H](C)C(=O)[C@H](C)[C@@H](O)[C@]1(C)O [CLARITHROMYCIN] |  |  |  |  | > 10 ×10⁻⁶ cm/s
7 | CC[C@H](C)[C@@H]1NC(=O)[C@H](Cc2ccc(O)cc2)N(C)C(=O)[C@H](Cc2ccccc2)NC(=O)CN(C)C(=O)[C@@H]2CCCN2C(=O)[C@@H](Cc2ccccc2)N(C)C(=O)[C@H](CC(C)C)NC1=O [CORDYHEPTAPEPTIDE A] (cyclo(F[NMeY]IL[dNMeF]P[Sar])) | 0.45 µM (≈ 0.396 µg/mL) | -0.13 |  |  | 
8 | CC(C)C[C@@H]1NC(=O)[C@H](C)NC(=O)[C@H](Cc2ccc(O)cc2)N(C)C(=O)[C@H](Cc2ccccc2)NC(=O)CN(C)C(=O)[C@@H]2CCCN2C(=O)[C@@H](Cc2ccccc2)N(C)C1=O (cyclo(AL[dNMeF]P[Sar]F[NMeY])) | 10 µM (≈ 8.38 µg/mL) | -2.44 | 0.2 ×10⁻⁶ cm/s |  | 
9 | CC[C@H](C)[C@@H]1NC(=O)[C@H](Cc2ccc(O)cc2)N(C)C(=O)[C@H](C)NC(=O)CN(C)C(=O)[C@@H]2CCCN2C(=O)[C@@H](Cc2ccccc2)N(C)C(=O)[C@H](CC(C)C)NC1=O (cyclo(A[NMeY]IL[dNMeF]P[Sar])) | 17 µM (≈ 13.7 µg/mL) | -1.78 |  |  | 
10 | C/C=C/C[C@@H](C)[C@H]1OC(=O)[C@H](C(C)C)N(C)C(=O)[C@H](CC(C)C)N(C)C(=O)[C@H](CC(C)C)N(C)C(=O)[C@@H](C)NC(=O)[C@H](C)NC(=O)[C@H](CC(C)C)N(C)C(=O)[C@H](C(C)C)NC(=O)[C@H](CC(C)C)N(C)C(=O)CN(C)C(=O)[C@H](CC)NC(=O)[C@H]1NC | 2.2 µM (≈ 2.65 µg/mL) | 2.61 |  |  | 
11 | C/C=C/C[C@@H](C)[C@@H](O)[C@H]1C(=O)N[C@@H]([C@@H](C)O)C(=O)N(C)CC(=O)N(C)[C@@H](CC(C)C)C(=O)N[C@@H](C(C)C)C(=O)N(C)[C@@H](CC(C)C)C(=O)N[C@@H](C)C(=O)N[C@H](C)C(=O)N(C)[C@@H](CC(C)C)C(=O)N(C)[C@@H](CC(C)C)C(=O)N(C)[C@@H](C(C)C)C(=O)N1C | 33 µM (≈ 40.2 µg/mL) | 2.43 |  | 0.5 ×10⁻⁶ cm/s | 
12 | CC[C@H]1OC(=O)[C@H](C)[C@@H](O[C@H]2C[C@@](C)(OC)[C@@H](O)[C@H](C)O2)[C@H](C)[C@@H](O[C@@H]2O[C@H](C)C[C@H](N(C)C)[C@H]2O)[C@](C)(O)C[C@@H](C)CN(C)[C@H](C)[C@@H](O)[C@]1(C)O [AZITHROMYCIN] |  |  |  |  | 1 to 3 ×10⁻⁶ cm/s
13 | C/C=C/C[C@@H](C)[C@@H](OC(C)=O)[C@H]1C(=O)N[C@@H](CC)C(=O)N(C)CC(=O)N(C)[C@@H](CC(C)C)C(=O)N[C@@H](C(C)C)C(=O)N(C)[C@@H](CC(C)C)C(=O)N[C@@H](C)C(=O)N[C@H](C)C(=O)N(C)[C@@H](CC(C)C)C(=O)N(C)[C@@H](CC(C)C)C(=O)N(C)[C@@H](C(C)C)C(=O)N1C | 0.005 µM (≈ 0.00622 µg/mL) | 4.14 |  |  | 
14 | CC[C@H]1OC(=O)[C@H](C)[C@@H](O[C@H]2C[C@@](C)(OC)[C@@H](O)[C@H](C)O2)[C@H](C)[C@@H](O[C@@H]2O[C@H](C)C[C@H](N(C)C)[C@H]2O)[C@](C)(O)C[C@@H](C)C(=O)[C@H](C)[C@@H](O)[C@]1(C)O [ERYTHROMYCIN] |  | -3.9 |  |  | 1 to 3 ×10⁻⁶ cm/s
15 | CC[C@H](C)[C@@H]1NC(=O)[C@H](Cc2ccccc2)N(C)C(=O)[C@H](Cc2ccccc2)NC(=O)CN(C)C(=O)[C@@H]2CCCN2C(=O)[C@@H](Cc2ccccc2)N(C)C(=O)[C@H](CC(C)C)NC1=O (cyclo(F[NMeF]IL[dNMeF]P[Sar])) | 2.3 µM (≈ 1.99 µg/mL) | 2.13 | 2.3 ×10⁻⁶ cm/s |  | 
16 | CC[C@H]1OC(=O)[C@H](C)[C@@H](O[C@H]2C[C@@](C)(OC)[C@@H](O)[C@H](C)O2)[C@H](C)[C@@H](O[C@@H]2O[C@H](C)C[C@H](N(C)C)[C@H]2O)[C@](C)(O)C[C@@H](C)/C(=N/OCOCCOC)[C@H](C)[C@@H](O)[C@]1(C)O |  |  |  |  | > 10 ×10⁻⁶ cm/s
17 | C/C=C/C[C@@H](C)[C@@H](O)[C@H]1C(=O)N[C@@H](C)C(=O)N(C)CC(=O)N(C)[C@@H](CC(C)C)C(=O)N[C@@H](C(C)C)C(=O)N(C)[C@@H](CC(C)C)C(=O)N[C@@H](C)C(=O)N[C@H](C)C(=O)N(C)[C@@H](CC(C)C)C(=O)N(C)[C@@H](CC(C)C)C(=O)N(C)[C@@H](C(C)C)C(=O)N1C | 27 µM (≈ 32.1 µg/mL) | 3.18 |  | 1.4 ×10⁻⁶ cm/s | 
18 | CC[C@@H]1NC(=O)[C@H](CC(C)C)N(C)C(=O)[C@H](CC)N(C)C(=O)[C@H](CC(C)C)N(C)C(=O)[C@H](CC(C)C)N(C)C(=O)[C@@H](C)NC(=O)[C@H](C)NC(=O)[C@H](CC(C)C)N(C)C(=O)[C@H](C(C)C)NC(=O)[C@H](CC(C)C)N(C)C(=O)CN(C)C1=O | 10 µM (≈ 11.3 µg/mL) | 3.64 |  | 2.7 ×10⁻⁶ cm/s | 
19 | CC[C@H](C)[C@@H]1NC(=O)[C@H](Cc2ccc(O)cc2)N(C)C(=O)[C@H](Cc2ccccc2)NC(=O)CN(C)C(=O)[C@@H]2CCCN2C(=O)[C@@H](Cc2ccccc2)N(C)C(=O)[C@H](C)NC1=O (cyclo(A[dNMeF]P[Sar]F[NMeY]I)) | 9 µM (≈ 7.54 µg/mL) | -1.52 |  |  | 
20 | CC(C)C[C@@H]1NC(=O)[C@H](C(C)C)NC(=O)[C@H](Cc2ccc(O)cc2)N(C)C(=O)[C@H](Cc2ccccc2)NC(=O)CN(C)C(=O)[C@@H]2CCCN2C(=O)[C@@H](Cc2ccccc2)N(C)C1=O [Cordyheptapeptide C] | 2.7 µM (≈ 2.34 µg/mL) | -0.43 | 1.9 ×10⁻⁶ cm/s |  | 
